GSIS activator = primary screen for activators of insulin secretion dependent on glucose, INS-1E cells, GLuc reporter luminescence | INS-1E GLuc reporter insulin secretion, 2-3 h | activation, % at 16.6 µM | 370,000 tested, 0.61% active | AID 743287;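 active means lowest replicate activation of at least 40%, so every replicate reaches that level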
ERp5 block = blocks human ERp5 reductase activity on insulin | 350,000 tested, 0.05% active | Q15084 | ERp5 insulin aggregation, absorbance 650 nm, 90 min | inhibition, % at 9.99 µM;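 active means mean replicate inhibition above about 25%, with every replicate also reaching it, limit read from the data, passing the limit was not always enough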
Target sequence (Q15084 whole entry, looked up): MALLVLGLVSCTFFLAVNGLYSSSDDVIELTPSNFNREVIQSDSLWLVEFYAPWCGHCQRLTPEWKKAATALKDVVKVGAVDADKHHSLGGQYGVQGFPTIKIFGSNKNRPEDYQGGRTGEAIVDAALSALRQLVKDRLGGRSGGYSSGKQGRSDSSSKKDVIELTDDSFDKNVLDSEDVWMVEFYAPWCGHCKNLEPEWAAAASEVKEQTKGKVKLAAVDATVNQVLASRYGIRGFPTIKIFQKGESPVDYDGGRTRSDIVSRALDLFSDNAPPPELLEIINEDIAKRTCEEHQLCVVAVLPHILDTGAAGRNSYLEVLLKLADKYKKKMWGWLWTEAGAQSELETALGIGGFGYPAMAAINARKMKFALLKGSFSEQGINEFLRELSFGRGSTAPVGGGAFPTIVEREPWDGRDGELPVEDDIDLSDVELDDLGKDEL
FN deposition inh = fibronectin deposition inhibition. AH1F fibroblasts, Alexa488-fibronectin deposition fluorescence, overnight. inhibition, % at 12.6 µM. 350,000 tested, 0.086% active. AID 743247;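 active means mean inhibition across replicates of 30% or more, regardless of how many single replicates reach that level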
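test system = AH1F fibroblasts assembling fluorescent fibronectin matrix | quantity = 10000 AH1F cells per well | buffer or medium = DMEM plus 2% serum, read in PBS | doses = single dose, pinned | incubation = 1 h cell attachment, overnight exposure to compound and label | detection = fluorescence at 485 nm excitation, 525 nm emission | read-out basis = inhibition from reduced deposited-fibronectin fluorescence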
HIV Env fusion = blocks HIV Env-driven cell-cell fusion. HeLa-JRFL Env/CEM21 cell fusion, luciferase. inhibition, % at 12.3 µM. 360,000 tested, 1.1% active. AID 651610;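 active means mean replicate inhibition score of at least 50 and every replicate individually at or above 50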
PDI inh = inhibitors of human protein disulfide isomerase | PDI insulin aggregation turbidity, A650, 90 min | P07237 | inhibition, % at 10 µM | 350,000 tested, 0.052% active;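 active means mean inhibition across replicates of 30% or more, whatever share of single replicates reach that level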
Numbers stand for hits; – = inactive; · = no result shown; [ ] = another dose, or the depositor's remark. The list is not random: actives were taken first. Their share in the collection is about 1.4%.

SMILES | GSIS activator | ERp5 block | FN deposition inh | HIV Env fusion | PDI inh
O=[N+]([O-])c1cccc(NC(=S)NCc2ccncc2)c1 | – | – | – | – | –
COc1ccc(C(=O)Nc2ccc(N3CCN(c4ccc(OC)cc4)CC3)c(C#N)c2)cc1 | · | · | · | · | –
COC(=O)C[C@H]1CC[C@@H]2[C@@H](COc3ccc(NC(=O)c4cc(F)cc(F)c4)cc3C(=O)N2C)O1 | – | · | – | – | ·
C[C@H](CO)N1C[C@H](C)[C@@H](CN(C)S(=O)(=O)c2ccc(F)cc2)Oc2ccc(NC(=O)Nc3ccc(C(F)(F)F)cc3)cc2CC1=O | – | · | · | 101.4[16.7 µM] | ·
Cc1ccc(S(=O)(=O)N(C)C[C@@H]2Oc3ccc(NC(=O)NC(C)C)cc3C(=O)N([C@H](C)CO)C[C@H]2C)cc1 | – | – | – | – | ·
CC(=O)Oc1ccc(C2OC(=O)c3ccccc3N2C(C)=O)cc1 (stereo not given) | · | · | – | – | 32
O=c1[nH]c(CCl)nc2cc(-c3ccc(F)cc3)sc12 | – | – | – | – | 43
CCC(=O)N1CC2(C1)[C@@H](c1ccc(-c3ccc(F)cc3)cc1)[C@H](CO)N2C(=O)CC | – | – | – | · | ·
C[C@H](CO)N1C[C@H](C)[C@@H](CN(C)C)Oc2ccc(NC(=O)CCCCCC(=O)Nc3ccccc3N)cc2C1=O | – | – | – | · | ·
Oc1ccc(-c2n[nH]c(C(F)(F)F)c2-c2ccccc2)c(O)c1 | – | – | – | – | –
COC(=O)[C@]12C[C@H](CC(=O)NCCc3ccccc3OC)C(=O)N(CCC3=CCCCC3)C1=C[C@H](C(C)(C)C)O[C@@H]2C | 40.9 | – | – | 60.9 | ·
CCCNC(=O)C[C@@H]1C[C@H]2c3cc(NC(=O)Cc4ccncc4)ccc3O[C@H]2[C@H](CO)O1 | – | · | – | 97.9[16.7 µM] | ·
Cc1nc2ccccc2c2oc(C(=O)N3CCCC(C)C3)cc12 (stereo not given) | 46.2 | – | – | – | –
COc1ccc(CN(C)C[C@@H]2Oc3c(NS(=O)(=O)c4ccc(F)cc4)cccc3C(=O)N([C@@H](C)CO)C[C@@H]2C)cc1 | – | – | · | · | ·
COc1ccc(CN(C)C(=O)COC(=O)c2ccc3c(c2)OCO3)cc1OC | 64 | · | · | · | –
CCC(=O)Nc1ccc2c(c1)OC[C@H](C)N(CC1CC1)C[C@H](C)[C@H](OC)CN(C)C2=O | – | – | – | · | ·
COc1ccccc1CNC(=O)C[C@H]1C[C@@H]2c3cc(NS(=O)(=O)c4ccc(F)cc4)ccc3O[C@@H]2[C@H](CO)O1 | – | – | · | 94[16.7 µM] | ·
Cc1c(CCOC(=O)C23CC4CC(CC(C)(C4)C2)C3)sc[n+]1CC(=O)c1ccccc1 | · | – | – | 82 | –
COC(=O)[C@]1(Cc2ccccc2)N[C@H](CN(C)C(=O)Nc2ccc(C)cc2)[C@@H]2C(=O)N(C)C(=O)[C@@H]21 | 65 | – | – | – | –
C[C@H](NC(=O)C[C@@H]1CC[C@H](NS(=O)(=O)c2cccc(F)c2)[C@@H](CO)O1)c1ccccc1 | – | – | – | · | ·
Cc1ccc(S(=O)(=O)/N=c2\sccn2C)cc1 | · | · | – | – | –
ClC(Cl)(c1nnnn1-c1ccccc1)c1nnnn1-c1ccccc1 | 138.6 | · | – | – | –
COc1ccc(S(=O)(=O)N2CCCCN3[C@H](CO)[C@H](c4ccc(-c5cccnc5)cc4)[C@H]3C2)cc1 | – | – | · | · | ·
O=c1c2cc(N3CCOCC3)ccc2[nH]c(=S)n1CCCN1CCCCCC1 | · | · | – | – | –
C[C@@H]1CN([C@H](C)CO)C(=O)c2cc(NS(C)(=O)=O)ccc2O[C@H]1CN(C)Cc1ccc(Cl)c(Cl)c1 | – | – | · | – | ·
SMILES | GSIS activator | ERp5 block | FN deposition inh | HIV Env fusion | PDI inh
Cc1ccc(S(=O)(=O)N(C)C[C@@H]2Oc3ccc(NS(=O)(=O)c4ccc(Cl)cc4)cc3C(=O)N([C@H](C)CO)C[C@H]2C)cc1 | – | – | · | – | ·
Cc1ccc(S(=O)(=O)N2CCCCC2)cc1NC(=O)Cn1c(=O)cnc2ccccc21 | – | – | – | 59.1 | –
O=C(NCC[C@@H]1CC[C@@H](NC(=O)c2cnccn2)[C@H](CO)O1)c1ccc2c(c1)OCO2 | – | – | – | – | ·
CCN(Cc1ccncc1)C(=O)c1ccc2c(c1)S(=O)(=O)c1ccccc1C2=O | – | – | 39.0 | – | –
C[C@@H](C(=O)Nc1ccc2ccccc2c1)[C@@H]1C[C@@]1(C)[C@@H](NC(=O)c1ccccc1)c1ccccc1 | – | – | – | – | –
COc1ccc(/C=C2\SC(=S)N(CCCC(=O)NNC(=O)c3ccccc3O)C2=O)cc1 | – | – | – | 58.6 | –
COc1ccccc1-n1cc([C@@H]2C[C@H]3CN(c4ccccc4)C(=O)[C@]34CCCN24)cn1 | – | – | – | 59 | –
O=C(C(Cc1ccccc1)N1C(=O)c2ccccc2C1=O)N1c2ccccc2CCc2ccccc21 (stereo not given) | – | – | – | 65.6 | –
CCCN(CCC)C1Sc2ccc(C(=O)OC)cc2NC1=O (stereo not given) | – | · | · | · | –
CCN(C[C@H]1N[C@@](CC)(C(=O)OC)[C@H]2C(=O)N(Cc3ccccc3)C(=O)[C@@H]12)S(=O)(=O)c1ccc(OC)cc1 | – | – | – | 78 | –
Cn1nc(CC(=O)NC2CCCCCCCCCCC2)c2ccccc2c1=O | · | · | – | – | –
COc1ccccc1CNC(=O)COC(=O)c1cc(C)nc2ccccc12 | 48.5 | – | – | · | –
CC(C)(C)c1ccc(C(=O)CC(=O)c2cc(Cl)ccc2O)cc1 | · | · | · | 83 | –
O=[N+]([O-])c1cccc(-c2nc3ccccc3s/c2=N/O)c1 | 81.9 | – | – | – | –
CC1(C)CCCC(C)(C)N1CC(O)COCCOc1ccc(Br)cc1 (stereo not given) | 51.2 | · | – | – | –
O=C(Nc1ccc(Cl)c(C(F)(F)F)c1)[C@@H]1CC=C[C@@H]2CCN(Cc3ccc(Cl)c(Cl)c3)C(=O)[C@@H]21 | – | – | – | 84.2 | –
O=C(Oc1ccc2c(c1)OCO2)c1cc2c(s1)CCC2 | 46.3 | · | – | 75.4 | –
CCOC(=O)c1c(N)c(C#N)c2n1CCCC2 | 70.7 | · | · | · | –
COc1ccc2c3c([nH]c2c1)[C@@H](CO)N(C(=O)c1cccnc1)CC31CN(C(=O)Nc2cccc(F)c2)C1 | – | – | – | · | ·
Clc1nc(Cl)c2ncn(-c3ccccc3)c2n1 | – | – | · | – | –
O=C(O)[C@]1(S(=O)(=O)c2ccccc2)C[C@@H]2ON=C(c3cccc(Br)c3)[C@@H]2C1 | – | – | – | – | –
